# Measured values published in PubChem BioAssay AID651921 (Vanderbilt Specialized Chemistry Center, 2012).
# The source made the active and inactive calls. How the calls were made is not given here.
# Biological target: Muscarinic acetylcholine receptor M1 (Rattus norvegicus) (UniProt P08482)
# Assay: rat M1 receptor potentiation, selectivity assay for M5 PAM project, CHO cells (AID 651921)
# Details: CHO-K1 rat M1, calcium Fluo-4, ACh EC20; series mostly up to 30 µM
# Method in brief: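 Assay system: CHO-K1 cells / Doses: 0.3% DMSO final in compound wells / Schedule: 1.5 min compound, 50 s agonist, 25 °C / Probe or stimulus: acetylcholine, EC20 / Measure: baseline-normalized signal as percent of maximal acetylcholine response / Signal: fluorescence readout of intracellular calcium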
# Chain of Muscarinic acetylcholine receptor M1 (Rattus norvegicus) (P08482 whole entry, looked up): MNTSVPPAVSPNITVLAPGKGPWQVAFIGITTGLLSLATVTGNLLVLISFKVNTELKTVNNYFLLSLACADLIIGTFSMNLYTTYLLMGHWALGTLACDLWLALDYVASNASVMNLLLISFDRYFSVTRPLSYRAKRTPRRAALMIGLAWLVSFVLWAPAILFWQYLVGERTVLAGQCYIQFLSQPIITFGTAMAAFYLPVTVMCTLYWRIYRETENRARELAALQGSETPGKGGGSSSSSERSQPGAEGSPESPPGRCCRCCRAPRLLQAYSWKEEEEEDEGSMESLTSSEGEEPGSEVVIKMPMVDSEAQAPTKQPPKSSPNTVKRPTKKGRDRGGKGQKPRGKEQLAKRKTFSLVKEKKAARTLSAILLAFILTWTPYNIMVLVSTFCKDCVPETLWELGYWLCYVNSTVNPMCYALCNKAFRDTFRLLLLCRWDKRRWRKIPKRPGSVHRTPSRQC
compound,measurement,value
O=C1C(=O)N(CCOc2ccccc2)c2ccc(OC(F)(F)F)cc21,outcome,inactive
